# From ChEMBL document CHEMBL2034830, “Pyrazole[3,4-e][1,4]thiazepin-7-one derivatives as a novel class of Farnesoid X Receptor (FXR) agonists” (Bioorg Med Chem, 2012)
# pEC50: −log10 of the molar value. Active and inactive are the calls of the source. The calls are words filed in the database; no cut-off is given here.
# What was measured:
# [1] = biological target: T1, Bile acid receptor (Homo sapiens) (UniProt Q96RI1); test: Agonist activity at human GST-tagged FXR ligand binding domain assessed as recruitment of Src-1 peptide […] by AlphaScreen assay relative to 10 uM of CDCA
# T1 sequence (whole entry): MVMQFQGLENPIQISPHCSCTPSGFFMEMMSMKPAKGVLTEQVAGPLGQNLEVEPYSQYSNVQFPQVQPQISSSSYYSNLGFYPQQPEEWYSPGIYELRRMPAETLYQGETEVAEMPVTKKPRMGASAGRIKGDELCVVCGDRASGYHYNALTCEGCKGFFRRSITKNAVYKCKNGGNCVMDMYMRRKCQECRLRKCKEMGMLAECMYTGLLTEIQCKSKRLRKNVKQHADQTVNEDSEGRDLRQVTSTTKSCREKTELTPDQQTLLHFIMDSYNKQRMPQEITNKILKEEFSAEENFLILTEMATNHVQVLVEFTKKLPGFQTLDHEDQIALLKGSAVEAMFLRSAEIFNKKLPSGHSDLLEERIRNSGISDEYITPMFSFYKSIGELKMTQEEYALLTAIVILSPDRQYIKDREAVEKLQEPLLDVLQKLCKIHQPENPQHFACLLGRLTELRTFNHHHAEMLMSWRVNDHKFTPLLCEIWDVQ
# Bile acid receptor = biological target: T2, Bile acid receptor (Homo sapiens, UniProt Q96RI1); test: Agonist activity at human GST-tagged FXR ligand binding domain assessed as recruitment of Src-1 peptide […] by AlphaScreen assay; conditions: for pEC50: read-out: EC50
# T2 sequence (Q96RI1 whole entry): T1 sequence (whole entry)
# [2] = biological target: T1, Bile acid receptor (Homo sapiens); test: Induction of FXR-mediated upregulation of Ostbeta gene in human HepG2 cells after 18 hrs by qRT-PCR analysis relative to obeticholic acid; assay type: cell-based
# Procedure, shortened: (§1)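 HepG2 cells were stimulated for 18 h with increasing compound concentrations. Total RNA was random reverse-transcribed, and 10 ng template was run in SYBR Green real-time PCR with 0.3 μM of each primer. Cycling was 95 °C 3 min, then 45 cycles of 95 °C 10 s and 60 °C 30 s, in triplicate. Expression is given as ΔCT against an endogenous control, and relative expression as ΔΔCT.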
# [3] = biological target: T1, Bile acid receptor (Homo sapiens); test: Induction of FXR-mediated upregulation of Bsep gene in human HepG2 cells after 18 hrs by qRT-PCR analysis; assay type: cell-based; procedure, shortened: as §1
# [4] = biological target: T1, Bile acid receptor (Homo sapiens); test: Induction of FXR-mediated down-regulation of Cyp7alpha1 gene in human HepG2 cells after 18 hrs by qRT-PCR analysis; assay type: cell-based; procedure, shortened: as §1
Efficacy [1],pEC50 (Bile acid receptor),Structure (SMILES),other results
72%,5.41,Cc1nn(-c2ccccc2F)c2c1C(c1ccc(Oc3ccccc3)cc1)SC(C)C(=O)N2 (mixture of isomers),
70%,5.66,COc1ccc(Oc2ccc([C@H]3S[C@@H](C)C(=O)Nc4c3c(C)nn4-c3ccccc3C)cc2)cc1 (racemic),
63%,4.98,COc1ccc(C2SC(C)C(=O)Nc3c2c(C)nn3-c2ccccc2C)c(OC)c1 (configuration not stated),
37%,5.48,COc1ccccc1-n1nc(C)c2c1NC(=O)[C@H](C)S[C@@H]2c1ccc(Oc2ccccc2)cc1 (racemic),
130%,5.89,Cc1nn(-c2ccccc2I)c2c1C(c1ccc(Oc3ccccc3)cc1)SC(C)C(=O)N2 (racemic),
68%,5.85,Cc1ccccc1-n1nc(C)c2c1NC(=O)[C@H](C)S[C@@H]2c1ccc(-c2ccsc2)cc1 (racemic),
85%,5.59,Cc1ccccc1-n1nc(C)c2c1NC(=O)[C@H](C)S[C@@H]2c1ccc(-c2cccs2)cc1 (racemic),
40%,5.46,Cc1ccccc1-n1nc(C)c2c1NC(=O)[C@H](C)S[C@@H]2c1ccc(-c2ccoc2)cc1 (racemic),
190%,5.96,CCc1ccccc1-n1nc(C)c2c1NC(=O)[C@H](C)S[C@@H]2c1ccc(Oc2ccccc2)cc1 (racemic),Activity [2]: Active; Activity [3]: Dose-dependent effect; Activity [4]: Dose-dependent effect
240%,5.77,COc1ccccc1Oc1ccc([C@H]2S[C@@H](C)C(=O)Nc3c2c(C)nn3-c2ccccc2C)cc1 (racemic),Activity [2]: Active; Activity [3]: inactive; Activity [4]: Dose-dependent effect
11%,5.47,Cc1ccc(-n2nc(C)c3c2NC(=O)[C@H](C)S[C@@H]3c2ccc(Oc3ccccc3)cc2)cc1 (racemic),

# The next lines start with the compound.
Structure (SMILES),Efficacy [1],pEC50 (Bile acid receptor),other results
Cc1ccccc1-n1nc(C)c2c1NC(=O)[C@H](C)S[C@@H]2c1ccc(-c2cc3ccccc3o2)cc1 (racemic),17%,5.82,
Cc1ccccc1-n1nc(C)c2c1NC(=O)[C@H](C)S[C@@H]2c1ccc(-c2ccc(C(=O)O)cc2)cc1 (racemic),,,EC50 (Bile acid receptor): Not Active
CCOc1cccc(-c2ccc([C@H]3S[C@@H](C)C(=O)Nc4c3c(C)nn4-c3ccccc3C)cc2)c1 (racemic),13%,5.46,
Cc1ccccc1-n1nc(C)c2c1NC(=O)[C@H](C)S[C@@H]2c1ccc(-c2ccccc2)cc1 (racemic),24%,6.00,
COc1ccc(-c2ccc([C@H]3S[C@@H](C)C(=O)Nc4c3c(C)nn4-c3ccccc3C)cc2)cc1 (racemic),38%,5.92,
Cc1nn(-c2ccccc2C(F)(F)F)c2c1C(c1ccc(Oc3ccccc3)cc1)SC(C)C(=O)N2 (racemic),50%,5.70,
Cc1ccccc1-n1nc(C)c2c1NC(=O)[C@H](C)S[C@@H]2c1ccc(-c2ccco2)cc1 (racemic),32%,5.44,
Cc1ccccc1-n1nc(C)c2c1NC(=O)[C@H](C)S[C@@H]2c1ccc(Oc2cccc(C(=O)O)c2)cc1 (racemic),,,EC50 (Bile acid receptor): Not Active
Cc1ccccc1-n1nc(C)c2c1NC(=O)[C@H](C)S[C@@H]2c1ccc(/C=C/c2ccccc2)cc1 (racemic),,,EC50 (Bile acid receptor): Not Active
Cc1ccccc1-n1nc(C)c2c1NC(=O)[C@H](C)S[C@@H]2c1ccc(OCc2ccccc2)cc1 (racemic),,,EC50 (Bile acid receptor): Not Active
Cc1cccc(-n2nc(C)c3c2NC(=O)[C@H](C)S[C@@H]3c2ccc(Oc3ccccc3)cc2)c1 (racemic),22%,5.62,
COC(=O)c1ccc(-c2ccc([C@H]3S[C@@H](C)C(=O)Nc4c3c(C)nn4-c3ccccc3C)cc2)cc1 (racemic),,,EC50 (Bile acid receptor): Not Active
Cc1nn(-c2ccccc2C(C)C)c2c1[C@@H](c1ccc(Oc3ccccc3)cc1)S[C@@H](C)C(=O)N2 (racemic),174%,5.72,
COC(=O)c1cccc(-c2ccc([C@H]3S[C@@H](C)C(=O)Nc4c3c(C)nn4-c3ccccc3C)cc2)c1 (racemic),,,EC50 (Bile acid receptor): Not Active
COc1cccc(Oc2ccc([C@H]3S[C@@H](C)C(=O)Nc4c3c(C)nn4-c3ccccc3C)cc2)c1 (racemic),120%,5.77,
CCCc1ccccc1-n1nc(C)c2c1NC(=O)[C@H](C)S[C@@H]2c1ccc(Oc2ccccc2)cc1 (racemic),240%,5.96,Activity [2]: Active; Activity [3]: inactive; Activity [4]: Dose-dependent effect
Cc1ccccc1-n1nc(C)c2c1NC(=O)[C@H](C)S[C@@H]2c1ccc(-c2cccc(C(=O)O)c2)cc1 (racemic),,,EC50 (Bile acid receptor): Not Active
COc1cc([C@H]2S[C@@H](C)C(=O)Nc3c2c(C)nn3-c2ccccc2C)ccc1Oc1ccccc1 (racemic),130%,5.72,
COc1cccc(-c2ccc([C@H]3S[C@@H](C)C(=O)Nc4c3c(C)nn4-c3ccccc3C)cc2)c1 (racemic),41%,5.74,
COc1ccccc1-c1ccc([C@H]2S[C@@H](C)C(=O)Nc3c2c(C)nn3-c2ccccc2C)cc1 (racemic),50%,5.96,
Cc1ccccc1-n1nc(C)c2c1NC(=O)[C@H](C)S[C@@H]2c1ccc(Oc2ccccc2C(=O)O)cc1 (racemic),,,EC50 (Bile acid receptor): Not Active
Cc1nn(-c2ccccc2Br)c2c1C(c1ccc(Oc3ccccc3)cc1)SC(C)C(=O)N2 (mixture of isomers),84%,5.74,
Cc1nn(-c2ccccc2Cl)c2c1C(c1ccc(Oc3ccccc3)cc1)SC(C)C(=O)N2 (mixture of isomers),57%,5.57,
Cc1ccccc1-n1nc(C)c2c1NC(=O)[C@H](C)S[C@@H]2c1ccc(Oc2ccccc2)cc1 (racemic),118%,5.89,
Cc1ccccc1-n1nc(C)c2c1NC(=O)[C@H](C)S[C@@H]2c1ccc(Oc2ccc(C(=O)O)cc2)cc1 (racemic),,,EC50 (Bile acid receptor): Not Active
